Series [1] concerns the target T1, Vasopressin V1b receptor (Homo sapiens, UniProt P47901).
T1 sequence (P47901 whole entry): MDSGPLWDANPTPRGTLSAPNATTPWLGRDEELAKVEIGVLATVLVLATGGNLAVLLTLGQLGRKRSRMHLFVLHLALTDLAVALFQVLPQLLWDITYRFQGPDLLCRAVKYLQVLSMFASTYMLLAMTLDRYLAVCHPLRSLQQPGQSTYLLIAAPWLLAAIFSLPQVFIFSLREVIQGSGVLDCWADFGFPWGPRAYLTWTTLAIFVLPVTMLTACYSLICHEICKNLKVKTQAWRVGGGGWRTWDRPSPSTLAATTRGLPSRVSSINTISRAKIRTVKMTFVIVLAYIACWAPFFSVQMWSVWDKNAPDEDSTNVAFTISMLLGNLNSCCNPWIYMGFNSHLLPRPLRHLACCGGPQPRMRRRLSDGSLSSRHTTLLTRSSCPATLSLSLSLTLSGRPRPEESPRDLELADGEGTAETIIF
The series can be described thus: Displacement of [3H]AVP from human vasopressin V1b receptor expressed in CHO cells by scintillation counting. The class given is cell-based. (In general: In a radioligand displacement assay an active substance lowers the binding of a labelled ligand.)

Series [2] has as its target Vasopressin V1a receptor (Homo sapiens, UniProt P37288). The series can be described thus: Displacement of [3H]AVP from human vasopressin V1a receptor expressed in CHO cells by scintillation counting. The class given is cell-based. Summed up:
(§1)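 Ki from radioligand displacement at the human receptor, run per a previously published protocol; each value is the mean of at least two experiments.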

Series [3] addresses Vasopressin V2 receptor (Homo sapiens, UniProt P30518). The series can be described thus: Displacement of [3H]AVP from human vasopressin V2 receptor expressed in CHO cells by scintillation counting. It is filed as cell-based. The procedure, abridged:
as §1

In series [4] the target is T2, Oxytocin receptor (Homo sapiens, UniProt P30559).
T2 sequence (P30559 whole entry): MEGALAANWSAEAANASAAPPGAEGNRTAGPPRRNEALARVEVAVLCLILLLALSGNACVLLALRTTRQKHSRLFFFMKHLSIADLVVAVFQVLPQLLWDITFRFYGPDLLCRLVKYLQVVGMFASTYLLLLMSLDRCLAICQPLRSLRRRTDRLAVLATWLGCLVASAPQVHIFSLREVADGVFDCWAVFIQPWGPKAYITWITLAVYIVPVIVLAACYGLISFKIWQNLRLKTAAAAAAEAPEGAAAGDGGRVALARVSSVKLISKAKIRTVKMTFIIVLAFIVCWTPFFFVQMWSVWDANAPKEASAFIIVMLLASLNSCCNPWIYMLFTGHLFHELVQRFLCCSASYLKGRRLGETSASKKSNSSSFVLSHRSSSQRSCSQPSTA
The series can be described thus: Displacement of radiolabeled oxytocin from human oxytocin receptor expressed in CHO cells by scintillation counting. It is filed as cell-based. The procedure, abridged: as §1

Series [5] can be described thus: Intrinsic clearance in human liver microsomes measured up to 40 mins by HPLC-MS method. The class given is ADME, Microsome. The procedure, abridged:
(§2)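 Intrinsic clearance determined by liver microsome incubation using a previously published procedure, reported in µL/min/mg; each value is the mean of at least two experiments.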
On the technique in general: Liver microsomes are vesicles of endoplasmic reticulum, rich in cytochrome P450 enzymes.

The nature of series [6]: Intrinsic clearance in rat liver microsomes measured up to 40 mins by HPLC-MS method. It is filed as ADME, Microsome. Summed up:
as §2

Series [7] can be described thus: Terminal half life in rat at 2 mg/kg, iv. On the set-up: dose 2 mg/kg, route intravenous. The following applies: in vivo, read-out: beta t1/2 (converted). It is filed as ADME, organism-based.
Series [8] in a line: Volume of distribution at steady state in rat at 2 mg/kg, iv. The class given is ADME, organism-based. On the set-up: dose 2 mg/kg, route intravenous. To be noted: in vivo, read-out: Vdss.
Series [9] is described as follows: Clearance in rat plasma at 2 mg/kg, iv. It is filed as ADME, organism-based. On the set-up: dose 2 mg/kg, route intravenous.
Series [10] is described as follows: Oral bioavailability in rat plasma at 10 mg/kg. The class given is ADME, organism-based.
Series [11] is described as follows: Ratio of AUC in brain to plasma in rat at 10 mg/kg, ip. It is filed as ADME, organism-based. On the set-up: dose 10 mg/kg, route intraperitoneal. The following applies: brain and plasma, read-out: Ratio AUC.
Series [12] has as its system Rattus norvegicus. The series can be described thus: Antidepressant activity in rat at 3 mg/kg, ip by forced swimming test. The class given is functional, organism-based. On the set-up: dose 3 mg/kg.

The text below walks through data of ChEMBL document CHEMBL1777717, “Potent and selective oxindole-based vasopressin 1b receptor antagonists with improved pharmacokinetic properties” (Bioorg Med Chem Lett, 2011).

Calls of active or inactive are those of the source. The rule behind the calls is not given here.

What is called Ki is a dissociation constant, usually derived from enzyme kinetics or from competition with a known ligand. A word on the microsomal CLint: it is the capacity of the preparation to metabolise the compound, expressed as a volume cleared per time. Broadly, the clearance is a measure of how efficiently the substance is removed, as volume per time. Read a high clearance as efficient removal. By bioavailability is commonly meant the share of a dose that reaches the circulation, judged against a reference dose that is usually intravenous. The low end stands for poor availability, the high end for good availability.

Chain of Vasopressin V1a receptor (P37288 whole entry): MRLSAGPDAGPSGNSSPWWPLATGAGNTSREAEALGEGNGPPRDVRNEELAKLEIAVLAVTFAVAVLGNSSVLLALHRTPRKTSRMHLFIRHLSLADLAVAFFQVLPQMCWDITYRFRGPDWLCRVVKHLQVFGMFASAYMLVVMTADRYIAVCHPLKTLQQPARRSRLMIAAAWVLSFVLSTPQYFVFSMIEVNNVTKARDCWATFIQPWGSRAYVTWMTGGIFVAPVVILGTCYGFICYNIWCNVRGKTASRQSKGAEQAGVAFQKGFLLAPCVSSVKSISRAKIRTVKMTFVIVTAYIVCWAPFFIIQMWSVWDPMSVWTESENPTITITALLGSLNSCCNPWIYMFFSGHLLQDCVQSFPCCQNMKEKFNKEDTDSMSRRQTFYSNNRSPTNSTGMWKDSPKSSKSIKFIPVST
Chain of Vasopressin V2 receptor (P30518 whole entry): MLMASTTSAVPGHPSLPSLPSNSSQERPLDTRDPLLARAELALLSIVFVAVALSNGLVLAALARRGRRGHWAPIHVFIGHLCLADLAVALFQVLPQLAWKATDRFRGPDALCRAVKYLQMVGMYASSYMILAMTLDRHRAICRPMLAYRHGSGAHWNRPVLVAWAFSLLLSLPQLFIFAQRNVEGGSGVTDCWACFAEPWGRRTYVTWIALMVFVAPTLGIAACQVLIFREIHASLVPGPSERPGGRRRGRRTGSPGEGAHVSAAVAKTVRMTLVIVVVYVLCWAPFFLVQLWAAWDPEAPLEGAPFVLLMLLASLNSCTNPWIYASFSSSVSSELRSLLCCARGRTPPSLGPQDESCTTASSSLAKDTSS

As to `CNCc1ccc(OC)c([C@@]2(N3CCC[C@H]3c3ncco3)C(=O)N(S(=O)(=O)c3ccc(OC)cc3)c3ccc(Cl)cc32)c1`, the inhibition constant Ki in series [1] was 0.0039 µM; in [2], 0.243 µM; in [3], more than 1 µM; in [4] it was 0.135 µM. The figures for the microsomal CLint in series [5] and in [6] were 64 µL/min/mg and 62 µL/min/mg, respectively. Further, the half-life in series [7] was 3.3 h. Besides, the Vd in series [8] stood at 13 L/kg. This compound also had a clearance in series [9] of 50 mL/min/kg. Besides, the bioavailability in series [10] turned out to be 68%. The Kp in series [11] turned out to be 0.31. In addition, in [12], the result was Active.
